Format in all cases: functional
In assay [1] the test system is Biomphalaria peregrina. As to the kind of experiment: Molluscicidal activity against Biomphalaria peregrina assessed as mortality at 5 ppm after 24 hrs. Summed up: (§1)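 Snails (Biomphalaria peregrina) exposed for 24 h to test samples at 50, 20, 10, 5 and 2.5 ppm, with 21 snails per concentration. Mortality was recorded as a percentage. LD50 and LD90 were calculated from the mortality data by probit analysis. CuSO4 at 10 ppm served as the positive control, alongside an untreated control.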

Assay [2] concerns Biomphalaria peregrina. Briefly: Molluscicidal activity against Biomphalaria peregrina after 24 hrs. Put shortly:
as §1

Assay [3] deals with Biomphalaria peregrina. Briefly: Molluscicidal activity against Biomphalaria peregrina assessed as mortality at 2.5 ppm after 24 hrs. Put shortly: as §1
The subject of assay [4] is Biomphalaria peregrina. Briefly: Molluscicidal activity against Biomphalaria peregrina assessed as mortality at 10 ppm after 24 hrs. Summed up:
as §1

On to `CCCC(=O)C1=C(O)C(C)(CC=C(C)C)C(O)=C(Cc2c(O)c(O)cc(OC)c2C(=O)CCC)C1=O` (stereo not given) [ELAPHOPILOSIN D], for which the values for the Activity in the assay on Biomphalaria peregrina [1], with Biomphalaria peregrina [3] and with Biomphalaria peregrina [4] were 24%, 10% and 81%, respectively. In the assay on Biomphalaria peregrina [2], this molecule showed an LD90 of 22.8 µM. In the assay on Biomphalaria peregrina [2] (Biomphalaria peregrina, 24 h, read-out: LD50 (the source's name)), the LC50 was 14.4 µM.

The record behind these values is ChEMBL document CHEMBL1158578, “Phloroglucinols from the argentine ferns Elaphoglossum gayanum and E. piloselloides” (2010).
